Source: PubChem BioAssay (SRMLSC)
The sample as a whole holds a higher share of hits than the screen did.
PostGolgi ctrl: growth of the yeast control strain, post-Golgi counter-screen; efflux-deficient yeast background strain, growth absorbance A615, 16 h; inhibition, % at 10 µM; 5% of 98,000 active; AID 738
Yeast lifespan up: extends the lifespan of yeast; AID 775; inhibition of the nicotinamide effect, % at 10 µM; S. cerevisiae growth with nicotinamide, OD615; deaD strain in restrictive glucose medium; 0.68% of 130,000 active;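 active = inhibition above a set limit, placed 3 SD over the median of all compounds, cut at about 26% in these data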;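 also: 0% = nicotinamide-treated wells and 100% = cells grown without nicotinamide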
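System: DeaD-strain S. cerevisiae / Buffer or medium: CSMM-D, restrictive glucose (dextrose) synthetic minimal medium / Probe or stimulus: nicotinamide, 1.5 mM, co-present with compound / Compound: one concentration, 10 µM, DMSO 0.25% / Incubation: 48 h compound exposure at 30 °C, humidified / Technique: optical density (absorbance) at 615 nm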
BB579 growth dn: chemicals that inhibit yeast BB579 growth in restrictive medium (lifespan-shortening candidates). S. cerevisiae BB579 growth, OD615, 48 h. inhibition, % at 10 µM. 0.51% of 140,000 active;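 active = inhibition above a set limit, 3 SD over the mean compound inhibition, cut at about 44% in these data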
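Assay system – yeast BB579 (DeaD) · Dosing – single compound dose of 10 µM, 0.25% DMSO final · Detection – OD615 turbidity measurement · Buffer or medium – CSMM-D restrictive synthetic medium containing dextrose (glucose) · Benchmarks – positive control amphotericin B 10 µg/mL · Incubation – 48 h exposure, 30 °C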
PostGolgi yeast: growth inhibition of a yeast mutant, post-Golgi transport screen; post-Golgi transport phenotypic cell assay; inhibition, % at 10 µM; 0.9% of 98,000 active; AID 739;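 also: yeast cells grown in 1536-well plates; yeast grown about 18 h at 30C before absorbance read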
Numbers without * were called inactive; x = not tested or not shown. Rule as the data show it, unless noted: active = inhibition above about 30%; inactive = the rest.

SMILES	PostGolgi ctrl	Yeast lifespan up	BB579 growth dn	PostGolgi yeast
CCCCOc1ccc(C(C)NC(=O)C2CCCN(S(=O)(=O)CCC)C2)cc1 (configuration not stated)	x	8	-39	x
OC(CNCC1CCCO1)Cn1c2ccccc2c2ccccc21 (configuration not stated)	0	-5	-9	-4
CCOC(=O)c1cc(CC)sc1/N=C/c1c(O)ccc2ccccc12	x	32*	-6	x
O=C(Oc1ccc(Cl)c2cccnc12)c1ccco1	12	-18	96*	-5
CC(C)CCCC(C)NS(=O)(=O)Cc1ccccc1 (configuration not stated)	12	-4	-21	1
Cc1ccc(-n2nnnc2SCC(=O)Nc2cccc(NC(=O)c3ccco3)c2)cc1C	38*	-11	-29	2
COc1cc(S(=O)(=O)Nc2ccccc2C)ccc1Cl	20	-6	3	-6
CC(=O)Nc1ccc(NC(=O)CN2CCN(c3cccc(C(F)(F)F)c3)CC2)cc1	6	-14	-75	-7
O=C1c2cccc3c(O)ccc(c23)C(=O)N1Cc1ccccc1	23	-9	-99	30*
CCc1ccccc1N/C(=N\S(=O)(=O)c1ccccc1)C(F)(F)F	x	30*	-6	x
CC1CN(c2nc3c(c(=O)n(C)c(=O)n3C)n2Cc2c(F)cccc2Cl)CC(C)O1 (configuration not stated)	13	-1	-36	-1
COC(=O)c1ccc(Oc2c(C(F)(F)F)oc3c(CN4CCN(C)CC4)c(O)ccc3c2=O)cc1	35*	-8	-16	-4
Cn1c(=O)c2c(ncn2CC(=O)OCC(=O)Nc2cc(Cl)ccc2Cl)n(C)c1=O	x	-4	-49	x
O=S(=O)(NC1CC2CCC1C2)c1ccc2c(c1)OCCO2 (configuration not stated)	55*	-5	-23	1
O=C(Cn1c(=O)n(-c2ccc(F)cc2)c(=O)c2sccc21)c1ccccc1	x	5	-39	x
COc1ccc(Cl)cc1N(CC(=O)NCC(C)C)S(=O)(=O)c1ccc(C)c([N+](=O)[O-])c1	x	-3	-28	x
CCCCc1nc(NCC2CCCO2)c(C#N)c2c1COC(C)(C)C2 (configuration not stated)	96*	-8	-18	2
C=CCn1c(COc2ccc(OC)cc2)nnc1SCn1nnc2ccccc2c1=O	x	1	-29	x
CC1(C)NC(=O)N(CCCSc2ccc(Cl)cc2)C1=O	12	-3	-46	13
Cc1cc(C)cc(NC(=O)CN2CCC(NC(=O)Cc3ccccc3)CC2)c1	5	27*	-5	-6
Cc1cc(N=Cc2c(O)ccc3ccccc23)no1	-1	43*	-13	-1
COc1ccccc1N(C(=O)NCc1ccccc1)C1=NCC(C)S1 (configuration not stated)	48*	-7	-13	-4
Cc1cc(Cl)c(S(=O)(=O)N2CCCCCC2)cc1OCC(N)=O	17	-18	-17	-4
CSc1nc2ncc3c(n2n1)CC1c2ccccc2CCN1C3=O (configuration not stated)	32*	-16	-35	3
CCn1c(SCC(=O)Nc2ccc3c(c2)oc2ccccc23)nnc1-c1ccc(N)cc1	18	-10	-25	42*
SMILES	PostGolgi ctrl	Yeast lifespan up	BB579 growth dn	PostGolgi yeast
O=S1(=O)CC(O)C(N2CCCCC2)C1 (configuration not stated)	x	x	-14	x
COC(=O)c1ccc(Cl)c(NC(=O)CN2CCN(C)CC2)c1	-1	-6	12	-5
CCOC(=O)C1CCN(C(c2ccc(OC)c(OC)c2)c2sc3nc(C)nn3c2O)CC1 (configuration not stated)	-1	-9	11	-1
CC(=O)C(Sc1ccc2nnc(-c3ccc(F)cc3)n2n1)C(C)=O	23	-7	-3	-2
CN(C)CCCNC(=O)c1cc2c3ccccc3n(C)c2s1	0	-8	-5	1
N/C(Cc1ccc(Cl)cc1)=N\OC(=O)c1ccccc1	45*	-13	96*	-1
CCn1c2ccccc2c2nc3ccccc3nc21	34*	-15	34	-4
COc1ccc(-c2nc(-c3cccc(C)c3)nc(N3CCN(C)CC3)c2C#N)cc1	23	-13	-64	-3
COc1cc2c(cc1NC(=O)CSc1nnc(COc3ccc(Cl)cc3)n1C)oc1ccccc12	35*	-3	-32	2
O=C(CSC1=NCCS1)N1CCN(c2ccc(Cl)cc2)CC1	4	-24	51*	5
Cc1ccc(SCC(=O)Nc2ccc(F)cc2[N+](=O)[O-])cc1C	x	1	-46	x
CCn1cc(C(=O)NC2CCCCC2C)c(=O)c2ccc(C)nc21 (configuration not stated)	15	21	-54	19
COc1ccc(CCNC(=O)CN2C(=O)C3(OCCCO3)c3ccccc32)cc1OC	-2	-18	11	3
Nc1c(C(=O)OCC2CCCO2)c2nc3ccccc3nc2n1-c1ccc2c(c1)OCCO2 (configuration not stated)	2	-4	9	43*
O=C(c1ccccc1)N1CCN(C(=O)c2cc3ccccc3o2)CC1	31*	-24	-7	3
O=C(Nc1ccc([N+](=O)[O-])cc1Br)c1cccnc1	x	-6	-77	x
CC(=O)c1ccc(-n2nnnc2SCC(=O)NNC(=O)c2ccco2)cc1	43*	-20	-29	6
CC(NS(=O)(=O)c1ccccc1)C(c1cccs1)N1CCN(c2ccccc2)CC1 (configuration not stated)	39*	-5	-32	-5
O=C1c2ccccc2C(=O)N1CCc1nc2ccccc2c(=O)n1Cc1ccco1	6	-14	-34	1
Cc1nnc(-c2cccc(Br)c2)c2cn(-c3ccccc3Cl)nc12	27	-23	-18	102*
COc1ccc(NC(=O)/C(Cl)=C(/Cl)S(=O)(=O)Cc2ccccc2)cn1	78*	13	-4	17
Cc1cc(C)n2nc(C(=O)NCc3ccccc3)cc2n1	3	-20	-27	43*
Cc1cc2c(cc1C)CSC(c1ccccc1O)SC2	31*	-15	-7	1
CN(c1ccc(OCC(=O)OCC(=O)Nc2c(F)c(F)c(F)c(F)c2F)cc1)S(=O)(=O)c1ccc(F)cc1	x	0	-10	x
Cc1sc(NC(=O)CSc2nnc(C)c(=O)[nH]2)c(C#N)c1C	16	-12	-28	-6
SMILES	PostGolgi ctrl	Yeast lifespan up	BB579 growth dn	PostGolgi yeast
Cc1ccc(S(=O)(=O)N2CCCC(C(=O)N3CCCc4ccccc43)C2)cc1 (configuration not stated)	20	-21	-41	0
Cc1nn(C)cc1C1C(C#N)=C(N)N(c2ccc(F)c([N+](=O)[O-])c2)C2=C1C(=O)CCC2 (configuration not stated)	x	2	-8	x
CC(=O)CCS(=O)(=O)c1ccc(Oc2ccc(S(=O)(=O)CCC(C)=O)cc2)cc1	x	x	-33	x
CC1(C)CC(=O)C2=C(C1)N(Cc1ccccc1)C(=O)C2(NC(=O)C(C)(C)C)C(F)(F)F (configuration not stated)	4	-7	-11	9
Brc1ccc(C2C3=C(Nc4ncnn42)c2ccccc2OC3c2ccncc2)cc1 (configuration not stated)	40*	0	-36	-3
CC(C)CC(c1nnnn1CC1CCCO1)N1CCN(c2cccc(Cl)c2)CC1 (configuration not stated)	34*	3	-37	4
O=C(Nc1ncccc1O)c1cccc(S(=O)(=O)N2CCc3ccccc32)c1	34*	-5	-8	-5
CC(C)C(=O)NC(c1ccccc1)c1cc([N+](=O)[O-])c2cccnc2c1O (configuration not stated)	x	-4	74*	x
CCCOc1ccc(-c2nc(OC)c3ccccc3n2)cc1	-3	-28	3	-3
CCc1cc2c(=O)n(-c3ccccc3)c(=S)[nH]c2s1	4	-4	-39	2
CCc1cccc2c(C(=O)COC(=O)c3ccc([N+](=O)[O-])s3)c[nH]c12	x	-9	98*	x
